Among the data in ChEMBL document CHEMBL2396604, “Synthesis and structure activity relationship of tetrahydroisoquinoline-based potentiators of GluN2C and GluN2D containing N-methyl-D-aspartate receptors” (J Med Chem, 2013) are Activity and EC50 values, retold here.

Calls of active or inactive are those of the source. No cut-off for these calls is given here.

The target in assay [1] is Glutamate NMDA receptor; Grin1/Grin2b (Rattus norvegicus) (UniProt P35439+Q00960). Briefly: Activity at rat recombinant GluN1/GluN2B receptor expressed in Xenopus oocytes assessed as potentiation of glycine/glutamate-induced effect at 100 uM by two-electrode voltage clamp technique relative to control. Format: cell-based. The following applies: Oocyte. The procedure, abridged:
(§1)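 Two-electrode voltage clamp of oocytes at -40 mV, 2–5 days after cRNA injection. Bath solution (mM) 90 NaCl, 1.0 KCl, 0.5 BaCl₂, 0.005 EDTA, 10 HEPES, pH 7.4, 23°C. Compound applied with 100 µM glutamate plus 30 µM glycine; DMSO 0.05–0.5% final. Current expressed as percent of response without compound. For GluN2A, some oocytes were pretreated with 50 µM BAPTA-AM for 10 min or injected with K-BAPTA.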

In assay [2] the target is Glutamate receptor ionotropic, kainate 2 (Rattus norvegicus) (UniProt P42260). Briefly: Activity at rat recombinant GluK2 receptor expressed in Xenopus oocytes assessed as effect on glutamate-induced response by two-electrode voltage clamp technique. Format: cell-based. The following applies: Oocyte. The procedure, abridged:
(§2)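 Oocytes injected with 1–5 ng cRNA, kept in Barth's solution at 15°C for 2–5 days. Clamped at -40 mV in 90 NaCl, 1.0 KCl, 0.5 BaCl₂, 0.005 EDTA, 10 HEPES (mM), pH 7.4, 23°C. Receptors activated by 100 µM glutamate with compound co-applied. GluK2 oocytes pretreated with 10 µM concanavalin A for 10 min. DMSO 0.05–0.5% final.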
In general terms: Two-electrode voltage clamp is typically applied to oocytes expressing channels or transporters.

Assay [3] has as its target Glutamate receptor 1 (Rattus norvegicus) (UniProt P19490). In words: Activity at rat recombinant GluA1 receptor expressed in Xenopus oocytes assessed as effect on glutamate-induced response by two-electrode voltage clamp technique. It is filed as cell-based. The following applies: Oocyte. The procedure, abridged: as §2
Assay [4] has as its target Ionotropic glutamate receptor NMDA 1/2D (Rattus norvegicus, UniProt P35439+Q62645). Briefly: Activity at rat recombinant GluN1/GluN2D receptor assessed as potentiation of glycine/glutamate-induced activation by two-electrode voltage clamp technique. Format: protein-complex assay.
Assay [5] addresses Glutamate NMDA receptor; Grin1/Grin2c (Rattus norvegicus, UniProt P35439+Q00961). Briefly: Activity at rat recombinant GluN1/GluN2C receptor assessed as potentiation of glycine/glutamate-induced activation by two-electrode voltage clamp technique. Format: protein-complex assay.
Assay [6] addresses Glutamate NMDA receptor; Grin1/Grin2a (Rattus norvegicus) (UniProt P35439+Q00959). In words: Activity at rat recombinant GluN1/GluN2A receptor expressed in Xenopus oocytes assessed as potentiation of glycine/glutamate-induced effect at 100 uM by two-electrode voltage clamp technique relative to control. The following applies: Oocyte. Format: cell-based. The method in brief:
as §1

Assay [7] has as its system BHK. In words: Activity at GluN1/GluN2C receptor in hamster BHK cells assessed as effect on NMDA-induced response after 24 hrs by Fluo-4 dye-based fluorescence assay. The following applies: Mesocricetus auratus. Format: cell-based.
Assay [8] has as its system BHK. In words: Activity at GluN1/GluN2C receptor in hamster BHK cells assessed as effect on NMDA-induced response up to 6 hrs by Fluo-4 dye-based fluorescence assay. It is filed as cell-based. The following applies: Mesocricetus auratus.
Assay [9] concerns the target Ionotropic glutamate receptor NMDA 1/2D (Rattus norvegicus) (UniProt P35439+Q62645). In words: Activity at rat recombinant GluN1/GluN2D receptor expressed in Xenopus oocytes assessed as potentiation of 0.3 uM glycine/0.1 uM glutamate-induced activation at 10 uM by two-electrode voltage clamp technique relative to control. It is filed as cell-based. The following applies: Oocyte.

Assay [10] deals with Glutamate NMDA receptor; Grin1/Grin2c (Rattus norvegicus) (UniProt P35439+Q00961). Briefly: Activity at rat recombinant GluN1/GluN2C receptor expressed in Xenopus oocytes assessed as potentiation of glycine/glutamate-induced activation at 100 uM by two-electrode voltage clamp technique relative to control. Particulars: Oocyte. Format: cell-based. The method in brief: as §1

Sequence of Glutamate receptor 1 (Rattus norvegicus) (P19490 whole entry): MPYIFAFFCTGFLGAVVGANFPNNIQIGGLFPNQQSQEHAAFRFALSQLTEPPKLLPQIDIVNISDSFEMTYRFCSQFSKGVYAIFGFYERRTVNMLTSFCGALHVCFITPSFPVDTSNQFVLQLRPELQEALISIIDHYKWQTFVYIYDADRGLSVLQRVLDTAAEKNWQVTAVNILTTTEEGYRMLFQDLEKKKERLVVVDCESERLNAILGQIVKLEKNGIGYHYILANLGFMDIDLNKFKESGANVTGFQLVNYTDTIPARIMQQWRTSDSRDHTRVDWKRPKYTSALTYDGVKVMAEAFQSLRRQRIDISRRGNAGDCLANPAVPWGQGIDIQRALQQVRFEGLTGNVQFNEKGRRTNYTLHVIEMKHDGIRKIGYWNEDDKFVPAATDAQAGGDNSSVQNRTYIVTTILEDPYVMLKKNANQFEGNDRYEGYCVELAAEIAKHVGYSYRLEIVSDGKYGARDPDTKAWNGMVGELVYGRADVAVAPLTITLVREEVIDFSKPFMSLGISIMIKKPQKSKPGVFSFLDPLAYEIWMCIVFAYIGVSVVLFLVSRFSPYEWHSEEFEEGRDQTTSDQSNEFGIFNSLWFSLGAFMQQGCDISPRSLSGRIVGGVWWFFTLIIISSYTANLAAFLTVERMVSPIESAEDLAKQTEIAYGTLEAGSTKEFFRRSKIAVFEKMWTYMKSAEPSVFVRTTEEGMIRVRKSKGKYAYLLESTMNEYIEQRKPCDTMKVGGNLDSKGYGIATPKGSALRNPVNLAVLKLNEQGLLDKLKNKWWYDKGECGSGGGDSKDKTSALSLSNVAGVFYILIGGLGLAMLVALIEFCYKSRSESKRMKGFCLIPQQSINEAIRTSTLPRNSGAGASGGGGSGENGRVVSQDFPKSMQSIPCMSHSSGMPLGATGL
Sequence of Glutamate receptor ionotropic, kainate 2 (Rattus norvegicus) (P42260 whole entry): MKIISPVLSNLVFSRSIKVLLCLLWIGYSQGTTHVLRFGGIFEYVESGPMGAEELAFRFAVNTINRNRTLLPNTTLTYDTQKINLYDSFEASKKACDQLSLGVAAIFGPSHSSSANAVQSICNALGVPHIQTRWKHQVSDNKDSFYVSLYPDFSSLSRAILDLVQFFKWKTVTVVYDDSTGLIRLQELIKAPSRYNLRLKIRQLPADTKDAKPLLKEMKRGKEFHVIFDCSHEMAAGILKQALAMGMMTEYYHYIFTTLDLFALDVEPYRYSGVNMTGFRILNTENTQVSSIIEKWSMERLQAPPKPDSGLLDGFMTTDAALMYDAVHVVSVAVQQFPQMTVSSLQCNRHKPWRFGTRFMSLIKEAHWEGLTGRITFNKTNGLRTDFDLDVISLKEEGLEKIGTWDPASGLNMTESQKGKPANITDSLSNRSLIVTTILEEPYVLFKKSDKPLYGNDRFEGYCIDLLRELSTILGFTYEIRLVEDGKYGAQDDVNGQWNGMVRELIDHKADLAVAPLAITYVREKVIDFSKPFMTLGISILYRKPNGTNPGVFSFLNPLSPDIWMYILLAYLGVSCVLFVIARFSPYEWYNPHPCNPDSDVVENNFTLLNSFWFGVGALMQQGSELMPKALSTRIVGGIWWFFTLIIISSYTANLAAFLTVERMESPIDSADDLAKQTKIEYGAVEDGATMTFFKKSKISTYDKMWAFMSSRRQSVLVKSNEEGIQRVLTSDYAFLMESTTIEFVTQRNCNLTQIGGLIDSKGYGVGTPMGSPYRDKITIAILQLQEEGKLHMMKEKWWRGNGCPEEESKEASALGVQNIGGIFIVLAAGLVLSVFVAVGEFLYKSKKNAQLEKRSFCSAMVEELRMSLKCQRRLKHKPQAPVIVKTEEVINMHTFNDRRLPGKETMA

Turning to `CCOc1ccc(OCC2c3cc(OC)c(OC)cc3CCN2C(=O)c2cccc(Br)c2)cc1` (racemic), in assay [1], the result was Active.

As to `COC(=O)c1ccc(OCC2c3cc(OC)c(OC)cc3CCN2C(=O)c2cccc(Cl)c2)cc1` (racemic), the result in assay [1] was Active.

As a reminder, the EC50 is the concentration giving half of the maximal effect. In the case of `COc1ccc(OCC2c3cc(OC)c(OC)cc3CCN2C(=O)c2cccc(Br)c2)cc1` (racemic), the result in assay [2] and in assay [3] was inactive. Further, the EC50 in assay [4] was 2.2 µM; in assay [5], 0.9 µM.

For `COc1ccc(OCC2c3cc4c(cc3CCN2C(=O)c2ccccc2)OCO4)cc1` (racemic), the Activity in assay [6] turned out to be 70%.

As to `COc1ccc(OCC2c3cc(OC)c(OC)cc3CCN2C(=O)c2cccc(Cl)c2)cc1` (racemic), the result (with BHK [7]; in assay [2]; in assay [3]) was inactive. The outcome in the assay on BHK [8] was Active. The Activity in [9] came out at 353%.

As to `COc1cc2c(cc1OC)CN(C(=O)c1cccc(Br)c1)CC2`, the Activity in assay [6] stood at 70%.

For `COc1ccc(OCC2c3cc(OC)c(OC)cc3CCN2C(=O)c2ccccc2)cc1` (racemic), the outcome in assay [2] and in [3] was inactive. For the same compound, the outcome in [1] was Active. The EC50 stood at 11 µM in [4] and 12 µM in assay [5].

In the case of `COc1ccc(OCC2c3cc(OC)c(OC)cc3CCN2C(=O)c2cccc(CCl)c2)cc1` (racemic), the result in assay [3] was inactive. In addition, in [1], the result was Active. Moreover, the EC50 in assay [5] was 17 µM.

As to `COc1ccc(OCC2c3cc(OC)c(OC)cc3CCN2C(=O)c2cccc(OC)c2)cc1` (racemic), in assay [1], the outcome was Active. Also, the figures for the EC50 in [4] and in [5] were 12 µM and 5.8 µM, respectively.

`COc1ccc(OCC2c3cc(OC)c(OC)cc3CCN2C(=O)N2CCOCC2)cc1` (racemic): in assay [1], the outcome was Active.

For the compound `COc1ccc(OCC2c3cc(OC)c(OC)cc3CCN2C(=O)c2cccc([N+](=O)[O-])c2)cc1` (racemic), in assay [6], the Activity came to 70%. Besides, the EC50 was 13 µM in assay [4] and 11 µM in assay [5].

As to `COc1ccc(OCC2c3cc(OC)c(OC)cc3CCN2C(=O)c2ccccc2C)cc1` (racemic), the Activity in [6] came out at 70%.

As to `COc1ccc(OCC2c3cc(OC)c(OC)cc3CCN2C(=O)c2ccc3ccccc3c2)cc1` (racemic), the Activity in assay [10] was determined as 136%. For the same compound, in [3], the result was inactive.

On to `COc1ccc(OCC2c3cc(OC)c(OC)cc3CCN2C(=O)c2cccc(F)c2)cc1` (racemic), for which the result in [2] and in [3] was inactive. For the same compound, the results for the EC50 in assay [4] and in assay [5] were 7 µM and 7.2 µM, respectively.

For `CCOc1ccc(OCC2c3cc(OC)c(OC)cc3CCN2C(=O)c2cccc(Cl)c2)cc1` (racemic), in assay [1], the result was Active.
